An excerpt weighted towards active compounds, which were near 3.5% of everything screened.
WT yeast gro inh: growth inhibition of WT yeast, mitochondrial fusion screen. AID 1362. 190,000 compounds, 2.1% hits. inhibition, % at 10 µM. mitochondrial fusion phenotypic screen, WT strain; in the data active = inhibition above about 58%; tested in S. cerevisiae
MEKK2 WT-MEK5: raises or lowers MEK5 binding to wildtype human MEKK2 PB1 domain; Q9Y2U5; binding response (% of control), % at 10 µM; 290,000 compounds, 1.1% hits; bead flow cytometry, Alexa488-MEK5 binding to MEKK2 WT; actives lie on both sides; in the data active = binding response below about 67% or above about 130%
MEKK3 PB1 HTS: MEKK3-MEK5 PB1 interaction, increase or decrease; Q99759; bead-based flow cytometry, Alexa488-MEK5 binding to MEKK3; actives lie on both sides; 0 = blocked by unlabeled MEK5, 100 = vehicle; binding response (% of control), % at 10 µM; 290,000 compounds, 1.4% hits; AID 1529;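 active = binding response more than 3 SD above or below the average of its plate-row segment, actives on both sides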;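 note: Alexa488 bead fluorescence after subtracting the streptavidin-only scavenger bead signal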
ABCG2 inh: human ABCG2 inhibition, ABCB1 as counter-screen; Q9UNQ0; IgMXP3 cells, JC-1 efflux, flow cytometry; inhibition, % at 6.6 µM; 190,000 compounds, 0.1% hits; AID 1325;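 active = inhibition above 80%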;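 note: 0% = DMSO and 100% = nicardipine control wells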
Target sequence (Q9UNQ0 whole entry, looked up): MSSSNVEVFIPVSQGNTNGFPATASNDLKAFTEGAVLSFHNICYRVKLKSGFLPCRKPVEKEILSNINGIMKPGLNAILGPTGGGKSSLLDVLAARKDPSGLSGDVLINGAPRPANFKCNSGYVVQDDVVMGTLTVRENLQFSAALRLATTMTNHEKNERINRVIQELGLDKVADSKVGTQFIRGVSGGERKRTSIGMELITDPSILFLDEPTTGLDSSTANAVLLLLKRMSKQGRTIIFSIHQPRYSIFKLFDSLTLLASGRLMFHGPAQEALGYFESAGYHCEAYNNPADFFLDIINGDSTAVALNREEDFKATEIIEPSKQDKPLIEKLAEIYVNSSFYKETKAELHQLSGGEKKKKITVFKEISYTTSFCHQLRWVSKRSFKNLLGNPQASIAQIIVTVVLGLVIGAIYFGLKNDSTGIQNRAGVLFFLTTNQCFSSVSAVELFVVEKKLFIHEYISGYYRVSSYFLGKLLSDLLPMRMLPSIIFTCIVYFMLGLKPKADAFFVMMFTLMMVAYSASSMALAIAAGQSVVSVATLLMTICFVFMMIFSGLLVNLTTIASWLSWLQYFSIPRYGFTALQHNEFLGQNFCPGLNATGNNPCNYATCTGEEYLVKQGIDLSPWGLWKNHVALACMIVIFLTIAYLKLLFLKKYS
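Test system: IgMXP3 (ABCG2) plus far-red-tagged CCRF-Adr (ABCB1) cells. Reagent: JC-1 dye as substrate. Timing: 10 min exposure at 25 °C with rotation, no wash. Measured by: flow cytometric JC-1 green MFI at 530 nm. Read-out: percent efflux inhibition, scaled nicardipine 100% to DMSO 0%. Control set: nicardipine and DMSO wells.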
MEKK2 mut-MEK5: signal of MEK5 binding to mutant human MEKK2 PB1 domain; bead flow cytometry, Alexa488-MEK5 binding to MEKK2 mutant; percent response, % at 10 µM; 290,000 compounds, 0.35% hits; AID 1530; in the data active = percent response above about 24%, passing the limit was not always enough
ABCB1 inh: inhibitors of human ABCB1 transporter, ABCG2 counter-screen; 190,000 compounds, 0.067% hits; AID 1326; inhibition, % at 6.6 µM; CCRF-Adr cells, JC-1 efflux, flow cytometry; in the data active = inhibition above about 40%;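 note: 0% = vehicle and 100% = reference inhibitor; higher value means more JC-1 retained so stronger ABCB1 efflux block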
MEKK2wt confirm: raises or lowers MEK5 binding to wildtype human MEKK2, retest; shares compounds with MEKK3 PB1 HTS; bead flow cytometry, Alexa488-MEK5 binding to MEKK2 WT; actives lie on both sides; binding response (% of control), % at 10 µM; 5,900 compounds, 2.4% hits; AID 1892; in the data active = binding response below about 16% or above about 210%; inactive = in between
MEKK2mut confirm: signal of MEK5 binding to mutant human MEKK2, retest. shares compounds with MEKK3 PB1 HTS. percent response, % at 10 µM. AID 1893. 5,900 compounds, 2% hits. bead flow cytometry, Alexa488-MEK5 binding to MEKK2 mutant; in the data active = percent response mostly above about 71%, no sharp cut-off; inactive = mostly below about 38%;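 note: higher means compound restores mutant binding toward wildtype level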
MEKK3 confirm: confirmation of inhibitors of MEK5 binding to human MEKK3; AID 1894; shares compounds with MEKK3 PB1 HTS; binding response (% of control), % at 10 µM; 5,900 compounds, 1.8% hits; bead flow cytometry, Alexa488-MEK5 binding to MEKK3; active compounds read low;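 active = binding response below 72% of control, or above a set upper limit, though filed actives all read lower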;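 note: 100% = DMSO only wells and 0% = binding blocked by excess unlabeled MEK5; lower values mean stronger disruption of MEK5 binding to MEKK3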
The depositor's hits bear a star; nt = no result shown; [ ] = another dose, or the depositor's remark.

SMILES	WT yeast gro inh	MEKK2 WT-MEK5	MEKK3 PB1 HTS	ABCG2 inh	MEKK2 mut-MEK5	ABCB1 inh	MEKK2wt confirm	MEKK2mut confirm	MEKK3 confirm
CC(C)OCCCNC(=O)CCN1C(=O)COc2ccccc21	14	-2.0*[inhibitor]	1.0*[inhibitor]	4	-20	1	108	6	106
COCCCN1C(=O)C(=O)/C(=C(/O)c2ccccc2)C1c1ccc(N(C)C)cc1 (stereo not drawn)	-4	152*	102	3	223*	1	97	-3	97
CSc1cc(-c2ccc(Cl)cc2)c(C(=O)N2CCCC2)s1	-21	100	101	3	1	1	nt	nt	nt
COc1ccc(NC(=O)CS(=O)(=O)c2ccccc2Cl)cc1	nt	104	103	nt	-2	nt	nt	nt	nt
CCCCC1(CC(=O)OC)C(=O)N(c2ccccc2)N(c2ccccc2)C1=O	-5	107	138*	0	2	1	102	-6	103
COc1cc(CNCCO)cc(Cl)c1OCc1ccc(Cl)cc1Cl	85	161*	106	5	25	1	160	27	108
Cc1cc(-c2ccc(Cl)cc2)n2ncnc2n1	nt	59	50*[inhibitor]	nt	-39	nt	101	-3	95
Cc1cc(C)c2nc(/N=C(\N)NC(=O)c3ccccc3)nc(C)c2c1	nt	103	100	nt	2	nt	nt	nt	nt
Cc1ccc(N(CN2C(=O)NC(C)(C)C2=O)CN2C(=O)NC(C)(C)C2=O)cc1	3	2.0*[inhibitor]	2.0*[inhibitor]	3	-16	1	101	-4	99
Cc1cc2cc3c(cc2nc1SCC(=O)OC(C)C)OCCO3	-8	105	116	0	4	0	nt	nt	nt
O=S(=O)(NC1=NCCC1)c1cccc(NC(=S)NCCc2ccccc2)c1	0	96	96	-3	-2	-2	nt	nt	nt
O=C(/C=C/c1ccccc1Cl)N(Cc1ccccc1)C1CCS(=O)(=O)C1 (stereo not drawn)	-13	103	138*	7	0	9	101	-2	100
C/C=C/c1ccc(OCCOCCNCc2ccccc2)c(OC)c1	nt	195*	113	nt	24*	nt	156	31	108
COc1ccccc1OCC(=O)Nc1ccc(S(=O)(=O)N2CCCC2)cc1	nt	98	103	nt	-4	nt	nt	nt	nt
COc1cc(C(CCN2CCCC(C)C2)c2c(OC)cc(OC)c3c(-c4ccccc4)cc(=O)oc23)cc(OC)c1OC (stereo not drawn)	nt	138*	108	nt	20	nt	121	10	105
CCN(CC)c1ccc(C=C(c2nnnn2-c2ccc(C)cc2)c2nnnn2-c2ccc(C)cc2)cc1	-5	102	131*	0	1	1	95	2	104
Cc1nn(C)c(=O)n1N(C)c1ncc(C(F)(F)F)cc1Cl	3	114	139*	2	3	1	90	-4	97
Cc1c(/C=N/NC(=O)c2cccs2)c2ccccc2n1Cc1ccccc1Cl	nt	92	93	nt	-12	nt	nt	nt	nt
CC(C)c1ccc(OCCCCN2CCCCC2)cc1	nt	106	102	nt	6	nt	nt	nt	nt
COc1cc(OC)cc(C(=O)NC(=S)N(Cc2ccccc2)C(C)C)c1	nt	95	91	nt	-7	nt	nt	nt	nt
CCCCc1c(C)nc2c(OC)cccc2c1SCC(=O)O	nt	101	101	nt	0	nt	nt	nt	nt
CC(C)c1ccc(N2C(=O)/C(=C/N(C)C)SC2=S)cc1	nt	62*[inhibitor]	100	nt	6	nt	85	-10	88
O=S(=O)(Nc1nc2ccccc2nc1Nc1ccc(N2CCOCC2)cc1)c1cc(Cl)ccc1Cl	52	102	150*	3	0	1	105	7	105
CCCCN1C(N)=NC[C@@H]1Cc1ccc(O)cc1	nt	106	97	nt	1	nt	nt	nt	nt
Cc1cc(NC(=O)CSc2nc(-c3cccs3)cc(C(F)(F)F)n2)no1	13	-7.0*[inhibitor]	89	1	-35	0	96	0	100
SMILES	WT yeast gro inh	MEKK2 WT-MEK5	MEKK3 PB1 HTS	ABCG2 inh	MEKK2 mut-MEK5	ABCB1 inh	MEKK2wt confirm	MEKK2mut confirm	MEKK3 confirm
COC(=O)N1C/C=C\C(c2ccc(OC)cc2)N(Cc2ccc(F)cc2)C(=O)C1 (stereo not drawn)	nt	94	96	nt	3	nt	nt	nt	nt
COc1ccc(-c2csc(N(CCCN(C)C)C(=O)c3ccccc3C)n2)cc1	nt	143*	107	nt	16	nt	149	23	107
Cn1c(=O)c2c([nH]c(=S)n2Cc2ccc(Cl)cc2)n(C)c1=O	nt	102	103	nt	2	nt	nt	nt	nt
CCC(C)(C)NC(=O)C1CCCN(S(=O)(=O)c2ccc3c(c2)CC(C)N3C(=O)C2CC2)C1 (stereo not drawn)	nt	101	98	nt	0	nt	nt	nt	nt
C=C1N(c2cccc(Cl)c2)C(=O)OC1(C)C	-6	88	96	2	-8	0	nt	nt	nt
Cc1ccc(C)c(NC(=O)CSc2nnc(NC(=O)C3CC3)s2)c1	nt	104	103	nt	8	nt	nt	nt	nt
COc1ccc(Nc2cc(C)nc(NCc3ccccc3)n2)cc1	nt	130	102	nt	10	nt	nt	nt	nt
CCCC(=O)OC1CC(C)N(C(=O)c2ccccc2)c2ccc(C)cc21 (stereo not drawn)	20	21*[inhibitor]	12*[inhibitor]	3	-40	2	99	-1	100
O=C(O)c1ccc(Cn2cc(C(F)(F)F)ccc2=O)cc1	-2	49	37*[inhibitor]	1	-17	0	101	-3	106
O=C(C1=C[C@@H](c2ccc(C(F)(F)F)cc2)C[C@@H](OCCCCO)O1)N1CCN(Cc2ccccc2)CC1	-9	103	73*[inhibitor]	4	2	1	107	3	104
COc1ccc(CNC(=O)CCn2nc(C)c3c(C)n(-c4ccccc4)nc3c2=O)c(OC)c1	nt	98	100	nt	1	nt	nt	nt	nt
Cc1ccc(CNC(=O)c2ccc3nc4[nH]c5ccccc5c4nc3c2)cc1	-8	97	72*[inhibitor]	0	-1	0	91	-3	97
NC1=NC[C@H](CC2CCCCC2)N1CCc1cc(C(F)(F)F)cc(C(F)(F)F)c1	nt	156*	111	nt	25*	nt	127	4	97
COc1ccc(-c2csc(N(CCCN(C)C)C(=O)c3ccc(F)cc3)n2)cc1	nt	140*	111	nt	25*	nt	124	11	102
CCN(CC)S(=O)(=O)c1ccc(NC(=O)COC(=O)CCc2cc(OC)c(OC)c(OC)c2)cc1	0	120	107	19	18	0	nt	nt	nt

Screening data from PubChem BioAssay.
